Consider 41 compounds from ChEMBL document CHEMBL1134597, “Identification of alkylidene hydrazides as glucagon receptor antagonists” (J Med Chem, 2001).

Each structure is given as a SMILES string.

T1 sequence (P47871 whole entry): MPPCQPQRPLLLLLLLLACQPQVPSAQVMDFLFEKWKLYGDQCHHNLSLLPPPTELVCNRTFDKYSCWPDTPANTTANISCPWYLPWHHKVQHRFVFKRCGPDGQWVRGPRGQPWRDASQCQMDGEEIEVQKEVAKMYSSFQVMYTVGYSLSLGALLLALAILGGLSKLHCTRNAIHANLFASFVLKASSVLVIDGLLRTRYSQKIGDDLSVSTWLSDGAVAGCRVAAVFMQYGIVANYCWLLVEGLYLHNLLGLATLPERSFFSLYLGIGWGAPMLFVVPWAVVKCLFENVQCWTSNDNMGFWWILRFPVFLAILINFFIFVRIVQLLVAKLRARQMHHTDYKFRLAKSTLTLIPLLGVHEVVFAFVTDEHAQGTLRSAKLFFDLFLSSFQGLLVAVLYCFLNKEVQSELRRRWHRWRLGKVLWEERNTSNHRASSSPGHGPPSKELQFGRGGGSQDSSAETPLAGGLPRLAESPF
Sequence of Glucagon receptor (Rattus norvegicus, UniProt P30082) (P30082 whole entry): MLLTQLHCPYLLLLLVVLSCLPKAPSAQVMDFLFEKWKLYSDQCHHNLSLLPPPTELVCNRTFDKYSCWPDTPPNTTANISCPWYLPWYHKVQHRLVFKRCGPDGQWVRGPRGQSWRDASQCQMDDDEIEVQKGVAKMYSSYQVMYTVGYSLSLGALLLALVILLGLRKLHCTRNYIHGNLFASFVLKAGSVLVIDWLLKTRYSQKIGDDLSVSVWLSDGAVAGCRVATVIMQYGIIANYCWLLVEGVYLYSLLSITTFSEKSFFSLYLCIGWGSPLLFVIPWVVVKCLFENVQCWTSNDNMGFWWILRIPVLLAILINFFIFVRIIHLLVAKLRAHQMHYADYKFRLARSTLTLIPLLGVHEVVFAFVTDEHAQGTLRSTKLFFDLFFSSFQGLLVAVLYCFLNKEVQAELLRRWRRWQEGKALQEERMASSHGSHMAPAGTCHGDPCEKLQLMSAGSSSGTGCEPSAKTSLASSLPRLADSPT

The first assay has as its target T1, Glucagon receptor (Homo sapiens, UniProt P47871). The assay can be described thus: Binding affinity for human Glucagon Receptor. The procedure, abridged: (§1)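 Competition binding of [125I]glucagon (~25 000 cpm) to plasma membranes (~0.5 μg) from BHK cells transfected with cloned human glucagon receptor; 25 mM HEPES pH 7.4, 0.1% BSA; run in duplicate, 1 h at 37 °C. Bound and free separated by vacuum filtration on GF/C filters, then scintillation counting; IC50 determined.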
The compound `COc1cc(C(=O)N/N=C/c2ccc(-c3ccc(C)c(Cl)c3)o2)ccc1O` came in with an IC50 of 12 µM.

The compound `COc1cc(C(=O)N/N=C/c2cnc(O)nc2O)ccc1O` returned an IC50 greater than 100 µM. `COc1cccc(C(=O)N/N=C/c2ccc(OC)c3ccccc23)c1` displayed an IC50 greater than 100 µM. With `COc1cc(C(=O)N/N=C/c2[nH]cnc2C)ccc1O`, the IC50 is greater than 100 µM. `COc1cc(C(=O)N/N=C(\C)c2cccc3ccccc23)ccc1O` had an IC50 greater than 100 µM. In turn, `O=C(N/N=C/c1ccc(O)c2ccccc12)c1ccc2nccnc2c1` yielded an IC50 greater than 100 µM. In turn, `Nc1cc(C(=O)N/N=C/c2ccc(O)c3ccccc23)ccc1O` showed an IC50 of 2 µM. As to `COc1cc(C(=O)N/N=C/c2cccc(Oc3cccc(C(F)(F)F)c3)c2)ccc1O`, the IC50 stood at 4.9 µM. On to `COc1cc(/C=N/NC(=O)c2cccc3ccccc23)ccc1O`, for which the IC50 is greater than 100 µM. Still for that read-out and setting: with `COc1ccc(/C=N/NC(=O)c2ccc(O)cc2)c2ccccc12` the figure was 4.9 µM. Regarding `COc1cc(C(=O)N/N=C/c2ccc(OC)c3ccccc23)ccc1O`, the IC50 turned out to be 2.9 µM. On the same count and under the same terms, with `O=C(N/N=C/c1ccc(O)c2ccccc12)c1ccc(O)nc1` the figure was greater than 100 µM. The compound `COc1cc(C(=O)N/N=C/c2ccc(/C=C/c3ccccc3)cc2)ccc1O` yielded an IC50 greater than 100 µM. For the compound `COc1cc(C(=O)N/N=C/c2ccc(-c3ccccc3)cc2)ccc1O`, the IC50 worked out at 26 µM. The compound `COc1cc(C(=O)N/N=C/c2ccc(O)c3ccccc23)cc(Cl)c1O` returned an IC50 of 60 µM. The compound `COc1cc(C(=O)N/N=C/c2ccc(C(C)(C)C)cc2)ccc1O` returned an IC50 of 29 µM. Compound `COc1cc(C(=O)N/N=C/c2ccc(OC(F)(F)F)cc2)ccc1O` gave an IC50 of 43 µM. Still for that read-out and setting: with `O=C(N/N=C/c1ccc(O)c2ccccc12)c1ccc2[nH]ccc2c1` the figure was greater than 100 µM. The compound `COc1cc(C(=O)N/N=C/c2c[nH]c3ccccc23)ccc1O` registered an IC50 of 23 µM. On the same count and under the same terms, with `O=C(N/N=C/c1ccc(O)c2ccccc12)c1ccc(O)cc1` the figure was 1.2 µM. Take `O=C(N/N=C/c1ccc(O)c2ccccc12)c1ccc(O)c(F)c1`: the IC50 amounted to 0.39 µM.

`COc1cc(C(=O)N/N=C/c2cccc3ccccc23)ccc1O` registered a concentration for half-maximal inhibition (IC50) of 4.8 µM. `O=C(N/N=C/c1cccc2ccccc12)c1ccc(O)cc1` had an IC50 of 1.8 µM. Compound `O=C(N/N=C/c1ccc(O)c2ccccc12)c1cc(Cl)c(O)c(Cl)c1` gave an IC50 of 34 µM. For the compound `O=C(N/N=C/c1ccc(O)c2ccccc12)c1ccc(O)c(Br)c1`, the IC50 came to 0.83 µM. Turning to `COc1cc(C(=O)N/N=C/c2ccc(C(C)C)cc2)ccc1O`, the half-inhibitory concentration (IC50) amounted to 43 µM.

`COc1ccc(/C=N/NC(=O)c2ccc(O)c(OC)c2)cc1` had an IC50 greater than 100 µM.

`COc1cc(C(=O)N/N=C/c2ccnc3ccccc23)ccc1O` came in with an IC50 of 10 µM. The compound `O=C(NNCc1cccc2ccccc12)c1ccc(O)cc1` returned a half-maximal inhibitory concentration (IC50) greater than 100 µM. The compound `O=C(N/N=C/c1ccc(O)c2ccccc12)c1ccc(O)c(CN2CCOCC2)c1` returned an IC50 greater than 100 µM.

Compound `O=C(N/N=C/c1ccc(O)c2ccccc12)c1ccc(O)c(O)c1` returned an IC50 of 3.4 µM. On to `COc1cc(C(=O)N/N=C/c2ccc(O)cc2)ccc1O`, for which the IC50 is greater than 100 µM.

`CCn1c2ccccc2c2cc(/C=N/NC(=O)c3ccc(O)c(OC)c3)ccc21` returned an IC50 of 6.3 µM. Take `Nc1ccc(C(=O)N/N=C/c2ccc(O)c3ccccc23)cc1`: the IC50 was greater than 100 µM. Compound `O=C(N/N=C/c1ccc(O)c2ccccc12)c1ccc(O)cc1O` showed an IC50 of 28 µM.

`O=C(N/N=C/c1ccc(O)c2ccccc12)c1cc2cc(O)ccc2[nH]1` registered an IC50 greater than 100 µM.

For the compound `COc1cc(C(=O)N/N=C/c2ccc(N(C)C)c3ccccc23)ccc1O`, the IC50 turned out to be 8.1 µM. On the same count and under the same terms, with `COc1cc(C(=O)N/N=C/c2ccc(O)c3ccccc23)ccc1O` the figure was 0.72 µM; with `O=C(O)c1ccc(C(=O)N/N=C/c2ccc(O)c3ccccc23)cc1`, greater than 100 µM. Still for that read-out and setting: with `COc1ccc(/C=N/NC(=O)c2ccc(O)c(OC)c2)cc1O` the figure was greater than 100 µM.

For the next assay, the target named is Glucagon receptor (Rattus norvegicus, UniProt P30082). The assay can be described thus: Binding affinity towards rat Glucagon Receptor. An outline of the steps:
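Plasma membranes prepared from livers of male Wistar rats (2 μg protein) incubated with ~50 000 CPM 125I-glucagon in 50 mM HEPES, 5 mM EGTA, 5 mM MgCl2, 0.005% tween-20, pH 7.4. Samples diluted in DMSO. Nonspecific binding defined with excess unlabeled glucagon; 2 h at 30 °C; vacuum filtration, gamma counting; curve fitting gave IC50.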
Regarding `O=C(N/N=C/c1ccc(O)c2ccccc12)c1ccc(O)c(Cl)c1`, the IC50 came to 0.027 µM.

Test system in a further assay: not listed separately
Kind of assay: pA2 value for the compound was calculated. The procedure, abridged: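 BHK cells expressing cloned human glucagon receptor (10^6/mL) in HEPES pH 7.4 buffer with 0.1 mM IBMX and 0.2% BSA. Cells pretreated 10 min at 37 °C with several antagonist concentrations, then challenged with increasing glucagon for 20 min. cAMP measured by RIA; pA2 obtained by Schild analysis of rightward-shifted glucagon concentration-response curves.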
Consider `O=C(N/N=C/c1ccc(O)c2ccccc12)c1ccc(O)c(Cl)c1`, for which the pA2 is 6.99.

In a further assay the target is T1, Glucagon receptor. The assay can be described thus: Binding affinity towards human Glucagon Receptor by the displacement of [125I]-glucagon. An outline of the steps: as §1
The compound `O=C(N/N=C/c1ccc(O)c2ccccc12)c1ccc(O)c(Cl)c1` yielded an IC50 of 0.2 µM.
